Results from ChEMBL document CHEMBL3085721, “Nonhydrolyzable ATP analogues as selective inhibitors of human NPP1: a combined computational/experimental study” (J Med Chem, 2013).
The source made the active and inactive calls. No cut-off for these calls is given here.

Legend:
[1] = target: T1, Ectonucleoside triphosphate diphosphohydrolase 8 (Homo sapiens) (UniProt Q5MY95); assay: Inhibition of human NTPDase8 assessed as amount of inorganic phosphate released using ATP as the substrate preincubated at 100 uM for 3 mins before substrate addition after 15 mins by malachite green reagent method
T1 sequence (whole entry): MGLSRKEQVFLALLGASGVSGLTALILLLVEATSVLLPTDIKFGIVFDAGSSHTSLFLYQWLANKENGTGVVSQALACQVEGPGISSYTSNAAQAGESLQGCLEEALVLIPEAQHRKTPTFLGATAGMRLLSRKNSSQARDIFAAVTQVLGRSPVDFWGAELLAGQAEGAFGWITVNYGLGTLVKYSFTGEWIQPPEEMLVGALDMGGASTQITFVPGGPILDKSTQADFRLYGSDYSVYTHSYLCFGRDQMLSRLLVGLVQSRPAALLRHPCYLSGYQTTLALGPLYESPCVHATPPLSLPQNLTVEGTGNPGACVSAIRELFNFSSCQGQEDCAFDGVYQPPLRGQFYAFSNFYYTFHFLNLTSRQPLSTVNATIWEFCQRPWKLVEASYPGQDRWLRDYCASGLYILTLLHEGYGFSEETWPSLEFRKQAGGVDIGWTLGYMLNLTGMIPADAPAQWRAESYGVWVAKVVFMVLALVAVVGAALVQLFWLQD
Method in brief: (§1)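 Crude extracts of COS-7 cells transiently transfected with human NTPDase1, -2, -3 or -8, preincubated 3 min at 37 °C in Tris-Ringer medium pH 7.4 with analogue (final 100 μM). Started with 100 μM ATP, stopped after 15 min with malachite green; released Pi read at 630 nm. ATP alone set as 100%. Mean ± SD of 3−6 experiments in triplicate.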

[2] = target: T2, Ectonucleotide pyrophosphatase/phosphodiesterase family member 1 (Homo sapiens) (UniProt P22413); assay: Competitive inhibition of human NPP1 expressed in COS7 cells assessed as production of p-nitrophenol using pnp-TMP as the substrate preincubated at 25 to 100 uM for 3 mins before substrate addition measured after 15 mins by Dixon/Cornish Bowden method; format: cell-based; settings: COS-7
T2 sequence (whole entry): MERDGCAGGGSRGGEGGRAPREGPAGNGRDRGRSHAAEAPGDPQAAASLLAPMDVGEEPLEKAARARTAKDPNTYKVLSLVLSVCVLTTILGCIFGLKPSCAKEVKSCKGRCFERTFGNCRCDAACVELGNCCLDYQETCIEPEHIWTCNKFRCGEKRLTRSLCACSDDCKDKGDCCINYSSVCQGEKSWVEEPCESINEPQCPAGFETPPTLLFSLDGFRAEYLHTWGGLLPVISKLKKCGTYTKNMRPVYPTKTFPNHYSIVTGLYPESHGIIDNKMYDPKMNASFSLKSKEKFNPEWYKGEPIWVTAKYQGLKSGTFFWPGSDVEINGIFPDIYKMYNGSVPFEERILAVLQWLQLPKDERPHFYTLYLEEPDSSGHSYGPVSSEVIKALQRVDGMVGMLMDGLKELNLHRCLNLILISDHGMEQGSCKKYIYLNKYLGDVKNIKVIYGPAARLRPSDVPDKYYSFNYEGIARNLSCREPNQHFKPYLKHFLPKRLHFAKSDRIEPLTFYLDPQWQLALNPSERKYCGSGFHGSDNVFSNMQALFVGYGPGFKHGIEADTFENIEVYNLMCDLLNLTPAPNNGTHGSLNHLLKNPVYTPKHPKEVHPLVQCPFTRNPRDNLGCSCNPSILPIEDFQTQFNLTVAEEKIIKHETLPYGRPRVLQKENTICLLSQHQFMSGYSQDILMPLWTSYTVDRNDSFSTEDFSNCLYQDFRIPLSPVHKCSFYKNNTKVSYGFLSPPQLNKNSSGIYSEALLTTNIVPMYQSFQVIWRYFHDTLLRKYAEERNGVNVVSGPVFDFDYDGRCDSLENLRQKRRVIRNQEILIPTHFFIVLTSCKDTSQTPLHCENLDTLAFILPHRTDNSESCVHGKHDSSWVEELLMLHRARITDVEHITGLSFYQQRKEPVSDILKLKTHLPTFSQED
Method in brief: (§2)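 Crude protein extract from COS-7 cells transiently transfected with human NPP1 (sonicated, debris cleared at 300g), preincubated 3 min at 37 °C with inhibitor (0, 25, 50, 100 μM) in 1 mM CaCl2, 140 mM NaCl, 5 mM KCl, 50 mM Tris pH 8.5. pnp-TMP (25, 50, 100 μM) added; p-nitrophenol read at 410 nm after 15 min. Ki,app and inhibition type from Dixon and Cornish-Bowden plots, three independent experiments.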

[3] = target: T3, Ectonucleotide pyrophosphatase/phosphodiesterase family member 1 (Homo sapiens, UniProt P22413); assay: Mixed type inhibition of human NPP1 expressed in COS7 cells assessed as production of p-nitrophenol using pnp-TMP as the substrate preincubated for 3 mins before substrate addition measured after 15 mins by Dixon/Cornish Bowden method; format: cell-based, COS-7; settings: read-out: Ki(app); method in brief: as §2
T3 sequence (P22413 whole entry): T2 sequence (whole entry)

[4] = target: T4, Ectonucleoside triphosphate diphosphohydrolase 1 (Homo sapiens) (UniProt P49961); assay: Inhibition of human NTPDase1 assessed as amount of inorganic phosphate released using ATP as the substrate preincubated at 100 uM for 3 mins before substrate addition after 15 mins by malachite green reagent method; method in brief: as §1
T4 sequence (whole entry): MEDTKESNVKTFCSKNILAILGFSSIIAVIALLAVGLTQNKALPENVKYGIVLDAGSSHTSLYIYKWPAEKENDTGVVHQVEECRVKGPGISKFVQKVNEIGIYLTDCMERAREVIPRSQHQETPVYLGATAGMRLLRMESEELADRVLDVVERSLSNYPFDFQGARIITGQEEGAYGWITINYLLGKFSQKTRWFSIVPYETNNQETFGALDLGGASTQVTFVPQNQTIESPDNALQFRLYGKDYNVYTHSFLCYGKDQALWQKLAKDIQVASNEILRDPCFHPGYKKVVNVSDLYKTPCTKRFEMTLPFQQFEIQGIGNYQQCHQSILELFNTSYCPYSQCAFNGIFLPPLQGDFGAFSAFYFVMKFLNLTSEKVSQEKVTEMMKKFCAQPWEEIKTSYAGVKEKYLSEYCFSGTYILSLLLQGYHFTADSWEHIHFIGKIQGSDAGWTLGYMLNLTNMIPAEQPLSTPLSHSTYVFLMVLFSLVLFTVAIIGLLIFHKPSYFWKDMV

Compound | inhibition [1] | inhibition [2] | Ki [3] | inhibition [4]
B[P@](=O)(OC[C@H]1O[C@@H](n2cnc3c(N)ncnc32)[C@H](O)[C@@H]1O)OP(=O)(O)CP(=O)(O)O | < 18% | Active | 7 µM | < 18%
B[P@@](=O)(OC[C@H]1O[C@@H](n2cnc3c(N)nc(SC)nc32)[C@H](O)[C@@H]1O)OP(=O)(O)C(F)(F)P(=O)(O)O | 30% |  |  | 50%
CSc1nc(N)c2ncn([C@@H]3O[C@H](COP(=O)(O)C(F)(F)P(=O)(O)O)[C@@H](O)[C@H]3O)c2n1 | < 18% | Active | 26 µM | < 18%
B[P@@](=O)(OC[C@H]1O[C@@H](n2cnc3c(N)ncnc32)[C@H](O)[C@@H]1O)OP(=O)(O)CP(=O)(O)O | < 18% | Active | 0.5 µM | < 18%
B[P@](=O)(OC[C@H]1O[C@@H](n2cnc3c(N)nc(SC)nc32)[C@H](O)[C@@H]1O)OP(=O)(O)CP(=O)(O)O | < 18% | Active | 56 µM | < 18%
